*1 amine or outer side, *2 acyl side, *3 side chain or, on linkers, in order; H or OH if unused. Where a SMILES comes first, the peptide text is derived from it. Bridges are numbered along the chain shown (N, C = ends). [ ]: non-standard residue; d: D form. The star is where a group is joined. Staurosporine = CO[C@@H]1[C@H](N(C)*)C[C@H]2O[C@]1(C)n1c3ccccc3c3c4c(c5c6ccccc6n2c5c31)C(=O)NC4; Suc = O=C(CCC(=O)[*:2])[*:1]; Dap = NC[C@H](N)C(=O)O; βAla = NCCC(=O)O
Key:
[1] = molecular target: Insulin-like growth factor 1 receptor (Homo sapiens) (UniProt P08069); assay: Binding affinity to human IGF1R at 500 nM by cell-based competition binding assay relative to control in presence of DTT
Insulin-like growth factor 1 receptor (Homo sapiens), sequence (P08069 31-736 limits assumed): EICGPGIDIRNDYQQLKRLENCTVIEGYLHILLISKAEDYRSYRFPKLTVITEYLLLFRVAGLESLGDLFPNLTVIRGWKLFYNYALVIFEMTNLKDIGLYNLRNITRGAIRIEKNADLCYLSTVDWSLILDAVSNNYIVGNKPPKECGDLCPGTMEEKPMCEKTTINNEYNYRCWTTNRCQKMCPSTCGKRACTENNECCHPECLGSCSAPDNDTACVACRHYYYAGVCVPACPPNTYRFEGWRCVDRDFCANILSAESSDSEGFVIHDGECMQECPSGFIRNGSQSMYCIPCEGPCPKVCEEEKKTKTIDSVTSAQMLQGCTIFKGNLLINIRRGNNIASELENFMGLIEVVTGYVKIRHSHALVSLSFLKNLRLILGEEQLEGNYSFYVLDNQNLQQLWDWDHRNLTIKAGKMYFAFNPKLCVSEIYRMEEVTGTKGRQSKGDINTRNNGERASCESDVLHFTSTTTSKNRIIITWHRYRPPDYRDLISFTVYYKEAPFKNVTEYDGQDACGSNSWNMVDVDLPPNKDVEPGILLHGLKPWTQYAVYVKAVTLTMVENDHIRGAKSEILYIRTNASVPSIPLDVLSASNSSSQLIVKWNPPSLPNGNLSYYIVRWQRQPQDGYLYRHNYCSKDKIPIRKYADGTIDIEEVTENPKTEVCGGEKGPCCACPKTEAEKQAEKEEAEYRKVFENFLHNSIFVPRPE
Insulin-like growth factor 1 receptor (Homo sapiens), sequence (P08069 741-1367 limits assumed): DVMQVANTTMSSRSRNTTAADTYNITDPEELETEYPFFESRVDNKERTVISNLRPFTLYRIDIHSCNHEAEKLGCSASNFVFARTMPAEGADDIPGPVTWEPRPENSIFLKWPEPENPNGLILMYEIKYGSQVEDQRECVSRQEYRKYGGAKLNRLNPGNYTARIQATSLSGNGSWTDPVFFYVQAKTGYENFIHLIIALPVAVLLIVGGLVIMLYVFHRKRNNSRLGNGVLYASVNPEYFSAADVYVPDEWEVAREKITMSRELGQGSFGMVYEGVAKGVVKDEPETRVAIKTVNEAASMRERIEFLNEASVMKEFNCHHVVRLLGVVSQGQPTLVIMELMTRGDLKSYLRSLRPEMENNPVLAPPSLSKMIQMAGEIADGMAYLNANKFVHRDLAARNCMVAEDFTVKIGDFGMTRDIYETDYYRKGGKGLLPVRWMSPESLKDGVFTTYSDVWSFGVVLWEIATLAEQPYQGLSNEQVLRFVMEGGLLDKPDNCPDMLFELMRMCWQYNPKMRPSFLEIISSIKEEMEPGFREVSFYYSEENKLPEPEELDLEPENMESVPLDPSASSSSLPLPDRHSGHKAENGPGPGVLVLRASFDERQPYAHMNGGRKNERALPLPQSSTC
Procedure, shortened: (§1)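 Competition binding screen (Ambit) across a panel of 90 kinases, scoring test ligand displacement of each kinase's binding relative to control. The screen ran under reducing conditions with 7.5 mM DTT.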

[2] = molecular target: T1, Bone morphogenetic protein receptor type-2 (Homo sapiens) (UniProt Q13873); assay: Binding affinity to human BMPR2 at 500 nM by cell-based competition binding assay relative to control in presence of DTT
T1 sequence (whole entry): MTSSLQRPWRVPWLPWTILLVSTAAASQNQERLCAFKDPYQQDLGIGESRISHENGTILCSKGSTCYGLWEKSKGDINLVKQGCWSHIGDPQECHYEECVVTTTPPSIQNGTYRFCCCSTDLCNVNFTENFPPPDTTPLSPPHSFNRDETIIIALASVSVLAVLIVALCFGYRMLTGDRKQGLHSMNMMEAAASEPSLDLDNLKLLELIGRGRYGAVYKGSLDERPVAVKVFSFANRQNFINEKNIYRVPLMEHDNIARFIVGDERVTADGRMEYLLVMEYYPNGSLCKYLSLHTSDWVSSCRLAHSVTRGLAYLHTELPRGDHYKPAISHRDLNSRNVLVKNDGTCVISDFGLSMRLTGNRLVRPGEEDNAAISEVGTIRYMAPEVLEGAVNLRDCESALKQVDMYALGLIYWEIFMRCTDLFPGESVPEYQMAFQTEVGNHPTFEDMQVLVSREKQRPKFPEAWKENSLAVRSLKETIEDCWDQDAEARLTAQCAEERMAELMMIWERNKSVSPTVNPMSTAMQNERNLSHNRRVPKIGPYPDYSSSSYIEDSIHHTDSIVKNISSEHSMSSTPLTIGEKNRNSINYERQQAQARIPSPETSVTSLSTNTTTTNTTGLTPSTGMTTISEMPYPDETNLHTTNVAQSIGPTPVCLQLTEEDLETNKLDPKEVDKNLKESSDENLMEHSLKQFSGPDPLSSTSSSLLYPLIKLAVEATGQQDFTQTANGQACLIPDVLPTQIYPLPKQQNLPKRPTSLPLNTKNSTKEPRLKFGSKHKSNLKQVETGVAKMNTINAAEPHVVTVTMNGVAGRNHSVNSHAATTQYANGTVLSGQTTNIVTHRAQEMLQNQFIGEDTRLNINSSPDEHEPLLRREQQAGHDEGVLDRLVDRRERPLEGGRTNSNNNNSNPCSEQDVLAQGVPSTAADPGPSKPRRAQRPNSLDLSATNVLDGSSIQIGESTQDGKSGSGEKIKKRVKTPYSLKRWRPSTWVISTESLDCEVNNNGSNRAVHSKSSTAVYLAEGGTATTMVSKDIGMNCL
Procedure, shortened: (§2)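 Kinase binding profiling ran on a commercial (Ambit) competitive binding screen against a panel of 90 kinases. The screen used reducing conditions with 7.5 mM DTT. To withstand the DTT, the bivalent ligand was tested as its amide isostere, with the disulfide replaced. A staurosporine derivative carrying a 3 β-alanine linker was run as the reference compound.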

[3] = molecular target: RAF proto-oncogene serine/threonine-protein kinase (Homo sapiens) (UniProt P04049); assay: Binding affinity to human RAF1 at 500 nM by cell-based competition binding assay relative to control in presence of DTT
[4] = molecular target: Mitogen-activated protein kinase 8 (Homo sapiens) (UniProt P45983); assay: Binding affinity to human JNK1 at 500 nM by cell-based competition binding assay relative to control in presence of DTT; procedure, shortened: as §1
Mitogen-activated protein kinase 8 (Homo sapiens), sequence (P45983 whole entry): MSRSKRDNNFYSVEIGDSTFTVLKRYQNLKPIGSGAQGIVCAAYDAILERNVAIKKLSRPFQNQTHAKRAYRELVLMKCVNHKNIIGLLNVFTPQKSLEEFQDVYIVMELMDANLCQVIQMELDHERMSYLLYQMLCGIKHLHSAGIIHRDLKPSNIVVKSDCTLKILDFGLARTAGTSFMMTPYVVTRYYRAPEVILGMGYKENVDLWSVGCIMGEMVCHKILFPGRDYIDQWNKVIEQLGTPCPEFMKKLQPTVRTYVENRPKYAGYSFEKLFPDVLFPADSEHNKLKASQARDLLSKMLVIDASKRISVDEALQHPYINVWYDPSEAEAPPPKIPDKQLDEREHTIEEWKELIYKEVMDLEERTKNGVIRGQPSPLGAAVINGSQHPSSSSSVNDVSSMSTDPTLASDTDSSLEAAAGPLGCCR

[5] = molecular target: Proto-oncogene tyrosine-protein kinase receptor Ret (Homo sapiens) (UniProt P07949); assay: Binding affinity to human RET at 200 nM by cell-based competition binding assay relative to control in presence of DTT
Proto-oncogene tyrosine-protein kinase receptor Ret (Homo sapiens), sequence (P07949 whole entry): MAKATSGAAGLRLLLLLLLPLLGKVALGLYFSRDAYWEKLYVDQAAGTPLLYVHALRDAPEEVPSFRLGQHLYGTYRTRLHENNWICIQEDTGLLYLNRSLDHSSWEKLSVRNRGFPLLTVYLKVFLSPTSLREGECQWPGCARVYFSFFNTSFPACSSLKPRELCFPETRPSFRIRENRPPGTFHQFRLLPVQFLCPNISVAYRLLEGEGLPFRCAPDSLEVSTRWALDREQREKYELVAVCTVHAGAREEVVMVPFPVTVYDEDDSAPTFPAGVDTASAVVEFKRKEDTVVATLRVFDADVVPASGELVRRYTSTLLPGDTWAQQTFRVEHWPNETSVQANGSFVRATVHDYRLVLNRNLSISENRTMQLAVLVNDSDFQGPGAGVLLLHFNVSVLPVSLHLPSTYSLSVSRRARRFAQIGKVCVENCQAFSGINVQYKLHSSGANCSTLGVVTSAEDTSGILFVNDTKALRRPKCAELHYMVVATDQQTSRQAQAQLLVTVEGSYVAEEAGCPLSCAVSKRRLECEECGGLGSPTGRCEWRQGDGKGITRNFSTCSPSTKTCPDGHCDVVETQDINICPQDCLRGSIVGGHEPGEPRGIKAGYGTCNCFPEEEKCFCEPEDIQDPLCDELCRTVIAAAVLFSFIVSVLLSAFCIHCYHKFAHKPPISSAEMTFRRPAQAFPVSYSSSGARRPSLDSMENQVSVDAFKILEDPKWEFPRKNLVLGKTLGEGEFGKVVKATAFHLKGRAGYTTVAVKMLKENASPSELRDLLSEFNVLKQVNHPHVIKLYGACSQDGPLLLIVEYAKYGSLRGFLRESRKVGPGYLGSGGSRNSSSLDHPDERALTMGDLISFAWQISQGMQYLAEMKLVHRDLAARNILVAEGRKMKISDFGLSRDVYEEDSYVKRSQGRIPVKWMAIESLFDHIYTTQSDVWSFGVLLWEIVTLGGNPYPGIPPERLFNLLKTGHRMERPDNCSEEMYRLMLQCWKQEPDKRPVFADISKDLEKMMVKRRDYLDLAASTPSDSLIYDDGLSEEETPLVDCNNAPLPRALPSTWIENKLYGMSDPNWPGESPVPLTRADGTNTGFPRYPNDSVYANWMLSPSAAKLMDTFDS

[6] = molecular target: Mitogen-activated protein kinase kinase kinase 4 (Homo sapiens) (UniProt Q9Y6R4); assay: Binding affinity to human MAP3K4 at 200 nM by cell-based competition binding assay relative to control in presence of DTT; procedure, shortened: as §1
[7] = molecular target: Insulin receptor (Homo sapiens) (UniProt P06213); assay: Binding affinity to human INSR at 200 nM by cell-based competition binding assay relative to control in presence of DTT; procedure, shortened: as §1
[8] = molecular target: High affinity nerve growth factor receptor (Homo sapiens) (UniProt P04629); assay: Binding affinity to human TRKA at 200 nM by cell-based competition binding assay relative to control in presence of DTT
[9] = tested on: Tyrosine-protein kinase ABL1 (Homo sapiens), P00519 [T315I]; assay: Binding affinity to human ABL1 T315I mutant at 200 nM by cell-based competition binding assay relative to control in presence of DTT; procedure, shortened: as §2
[10] = molecular target: Receptor tyrosine-protein kinase erbB-4 (Homo sapiens) (UniProt Q15303); assay: Binding affinity to human ERBB4 at 200 nM by cell-based competition binding assay relative to control in presence of DTT
Procedure, shortened: (§3)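 Commercial (Ambit) competitive kinase-binding panel of 90 kinases measured the binding profile. Run under reducing conditions of 7.5 mM DTT. Binding is expressed relative to control.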

[11] = molecular target: Cyclin-dependent kinase 7 (Homo sapiens) (UniProt P50613); assay: Binding affinity to human CDK7 at 200 nM by cell-based competition binding assay relative to control in presence of DTT; procedure, shortened: as §2
[12] = molecular target: Platelet-derived growth factor receptor beta (Homo sapiens) (UniProt P09619); assay: Binding affinity to human PDGFRbeta at 200 nM by cell-based competition binding assay relative to control in presence of DTT
[13] = molecular target: Vascular endothelial growth factor receptor 2 (Homo sapiens) (UniProt P35968); assay: Binding affinity to human VEGFR2 at 200 nM by cell-based competition binding assay relative to control in presence of DTT
Vascular endothelial growth factor receptor 2 (Homo sapiens), sequence (P35968 whole entry, the tested form may be a part): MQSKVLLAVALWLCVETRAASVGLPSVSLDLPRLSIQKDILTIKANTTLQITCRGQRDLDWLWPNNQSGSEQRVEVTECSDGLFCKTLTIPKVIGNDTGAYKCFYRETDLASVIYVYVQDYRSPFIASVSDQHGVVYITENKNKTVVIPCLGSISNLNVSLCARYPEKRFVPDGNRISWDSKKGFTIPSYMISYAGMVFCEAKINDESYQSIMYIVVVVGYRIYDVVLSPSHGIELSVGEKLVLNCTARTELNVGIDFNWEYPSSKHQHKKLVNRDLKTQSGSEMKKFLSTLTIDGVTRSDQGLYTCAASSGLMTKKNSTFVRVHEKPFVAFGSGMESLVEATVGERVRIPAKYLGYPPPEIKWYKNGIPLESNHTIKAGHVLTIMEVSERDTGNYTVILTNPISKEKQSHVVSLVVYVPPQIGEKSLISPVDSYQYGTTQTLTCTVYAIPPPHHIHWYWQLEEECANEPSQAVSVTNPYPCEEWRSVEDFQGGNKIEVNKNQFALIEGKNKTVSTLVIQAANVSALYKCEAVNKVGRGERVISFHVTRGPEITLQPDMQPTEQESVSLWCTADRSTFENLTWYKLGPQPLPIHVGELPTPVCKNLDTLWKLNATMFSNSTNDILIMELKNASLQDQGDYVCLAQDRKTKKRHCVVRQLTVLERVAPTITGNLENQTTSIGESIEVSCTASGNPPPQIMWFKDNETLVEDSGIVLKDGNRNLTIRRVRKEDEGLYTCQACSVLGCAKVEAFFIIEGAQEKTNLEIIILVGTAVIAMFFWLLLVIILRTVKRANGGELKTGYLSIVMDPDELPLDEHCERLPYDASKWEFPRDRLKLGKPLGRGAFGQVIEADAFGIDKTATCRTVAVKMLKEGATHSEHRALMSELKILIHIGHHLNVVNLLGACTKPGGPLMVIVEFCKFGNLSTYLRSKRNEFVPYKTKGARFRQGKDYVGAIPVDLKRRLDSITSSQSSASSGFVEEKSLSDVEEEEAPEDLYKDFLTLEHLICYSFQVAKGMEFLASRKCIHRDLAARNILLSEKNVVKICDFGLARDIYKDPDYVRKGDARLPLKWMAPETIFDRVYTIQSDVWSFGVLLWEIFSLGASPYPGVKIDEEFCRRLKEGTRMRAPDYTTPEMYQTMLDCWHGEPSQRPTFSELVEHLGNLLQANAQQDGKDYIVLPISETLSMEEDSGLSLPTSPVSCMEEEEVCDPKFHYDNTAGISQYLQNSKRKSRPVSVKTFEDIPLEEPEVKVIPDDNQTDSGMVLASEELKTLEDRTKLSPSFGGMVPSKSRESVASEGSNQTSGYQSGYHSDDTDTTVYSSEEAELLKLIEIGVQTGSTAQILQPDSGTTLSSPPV

[14] = molecular target: Ribosomal protein S6 kinase alpha-3 (Homo sapiens) (UniProt P51812); assay: Binding affinity to human RPS6KA3 kinase domain 1 at 50 nM by cell-based competition binding assay relative to control in presence of DTT
Ribosomal protein S6 kinase alpha-3 (Homo sapiens), sequence (P51812 whole entry, the tested form may be a part): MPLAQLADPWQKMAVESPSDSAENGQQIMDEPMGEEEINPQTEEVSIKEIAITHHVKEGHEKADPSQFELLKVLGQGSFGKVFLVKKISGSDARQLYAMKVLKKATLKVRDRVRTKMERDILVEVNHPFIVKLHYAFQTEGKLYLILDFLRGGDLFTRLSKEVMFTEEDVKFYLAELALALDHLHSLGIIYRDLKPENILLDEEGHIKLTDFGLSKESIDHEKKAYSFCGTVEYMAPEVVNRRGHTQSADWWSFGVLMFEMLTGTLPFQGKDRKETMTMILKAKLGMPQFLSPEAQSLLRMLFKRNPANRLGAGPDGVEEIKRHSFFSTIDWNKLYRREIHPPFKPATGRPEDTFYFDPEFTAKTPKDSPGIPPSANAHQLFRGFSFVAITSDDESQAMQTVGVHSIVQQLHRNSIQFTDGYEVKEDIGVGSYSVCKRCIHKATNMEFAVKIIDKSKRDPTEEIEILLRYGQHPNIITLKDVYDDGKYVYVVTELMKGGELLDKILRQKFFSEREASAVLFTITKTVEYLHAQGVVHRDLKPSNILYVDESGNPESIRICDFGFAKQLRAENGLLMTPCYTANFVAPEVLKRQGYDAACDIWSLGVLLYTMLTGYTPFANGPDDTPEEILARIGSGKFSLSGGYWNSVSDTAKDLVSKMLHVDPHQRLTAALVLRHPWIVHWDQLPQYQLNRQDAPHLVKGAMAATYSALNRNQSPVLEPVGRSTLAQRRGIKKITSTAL

[15] = tested on: Tyrosine-protein kinase ABL1 (Homo sapiens), P00519 [E255K]; assay: Binding affinity to human ABL1 E255K mutant at 50 nM by cell-based competition binding assay relative to control in presence of DTT; procedure, shortened: as §2
[16] = molecular target: Glycogen synthase kinase-3 beta (Homo sapiens) (UniProt P49841); assay: Binding affinity to human GSK3-beta at 50 nM by cell-based competition binding assay relative to control in presence of DTT; procedure, shortened: as §1
[17] = molecular target: RAC-alpha serine/threonine-protein kinase (Homo sapiens) (UniProt P31749); assay: Binding affinity to human AKT1 at 50 nM by cell-based competition binding assay relative to control in presence of DTT; procedure, shortened: as §2
[18] = molecular target: Serine/threonine-protein kinase PLK3 (Homo sapiens) (UniProt Q9H4B4); assay: Binding affinity to human PLK3 at 50 nM by cell-based competition binding assay relative to control in presence of DTT
[19] = molecular target: Epidermal growth factor receptor (Homo sapiens) (UniProt P00533); assay: Binding affinity to human EGFR at 50 nM by cell-based competition binding assay relative to control in presence of DTT; procedure, shortened: as §3

SMILES: CO[C@@H]1[C@H](N(C)C(=O)CCC(=O)NCCC(=O)NCCC(=O)NCCC(N)=O)C[C@H]2O[C@]1(C)n1c3ccccc3c3c4c(c5c6ccccc6n2c5c31)C(=O)NC4
- Activity [1]: 82%
- Activity [2]: 100%
- Activity [3]: 73%
- Activity [4]: 52%

SMILES: CO[C@@H]1[C@H](N(C)C(=O)CCC(=O)NCCC(=O)NCCC(=O)NCCC(=O)NCCC(=O)NCCC(=O)NCCC(=O)NCCC(=O)N[C@H]2CSSC[C@@H](C(=O)NCC(N)=O)NC(=O)CNC(=O)[C@H](Cc3ccccc3)NC(=O)[C@H](C(C)C)NC(=O)[C@H](CCCNC(=N)N)NC(=O)[C@H](Cc3ccccc3)NC(=O)[C@H](C(C)C)NC2=O)C[C@H]2O[C@]1(C)n1c3ccccc3c3c4c(c5c6ccccc6n2c5c31)C(=O)NC4 ({Staurosporine-Suc-βAla-βAla-βAla-βAla-βAla-βAla-βAla}-CVFRVFGCG-NH2; disulfide 1-8)
- Activity [5]: 40%
- Activity [6]: 94%
- Activity [7]: 100%
- Activity [8]: 57%
- Activity [9]: 78%
- Activity [10]: 100%
- Activity [11]: 74%
- Activity [12]: 3.2%
- Activity [13]: 73%

SMILES: CO[C@@H]1[C@H](N(C)C(=O)CCC(=O)NCCC(=O)NCCC(=O)NCCC(=O)NCCC(=O)NCCC(=O)NCCC(=O)NCCC(=O)N[C@H]2CNC(=O)C[C@@H](C(N)=O)NC(=O)CNC(=O)[C@H](Cc3ccccc3)NC(=O)[C@H](C(C)C)NC(=O)[C@H](CCCNC(=N)N)NC(=O)[C@H](Cc3ccccc3)NC(=O)[C@H](C(C)C)NC2=O)C[C@H]2O[C@]1(C)n1c3ccccc3c3c4c(c5c6ccccc6n2c5c31)C(=O)NC4 ({Staurosporine-Suc-βAla-βAla-βAla-βAla-βAla-βAla-βAla}-[Dap]VFRVFGD-NH2; lactam 1-8)
- Activity [14]: 100%
- Activity [15]: 97%
- Activity [16]: 74%
- Activity [17]: 100%
- Activity [18]: 98%
- Activity [19]: 87%

Source: ChEMBL document CHEMBL1152541, “Staurosporine tethered peptide ligands that target cAMP-dependent protein kinase (PKA): optimization and selectivity profiling” (Bioorg Med Chem, 2009)
